Measured values as given in ChEMBL document CHEMBL3045526, “Tailoring the structure of aminobisphosphonates to target plant P5C reductase” (J Agric Food Chem, 2008).

Biological target: T1, Pyrroline-5-carboxylate reductase (Arabidopsis thaliana, UniProt P54904)
T1 sequence (P54904 whole entry): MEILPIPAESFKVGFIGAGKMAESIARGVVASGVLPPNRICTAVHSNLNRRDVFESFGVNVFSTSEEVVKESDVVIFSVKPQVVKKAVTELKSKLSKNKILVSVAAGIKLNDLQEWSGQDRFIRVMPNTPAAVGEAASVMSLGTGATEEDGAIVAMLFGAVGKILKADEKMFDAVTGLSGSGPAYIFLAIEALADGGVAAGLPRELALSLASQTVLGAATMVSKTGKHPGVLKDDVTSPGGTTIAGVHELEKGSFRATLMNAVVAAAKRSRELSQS
Assay: Inhibition of Arabidopsis thaliana P5C assessed as reduction in NADH oxidation incubated at 35 degC up to 10 min
Summary of the method: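 P5C reductase partially purified from stationary-phase A. thaliana cultured cells. Forward reaction run in 100 mM Tris-HCl pH 8.0, 0.1 mM MgCl2, 2 mM DL-P5C, 0.25 mM NADH, with 0.15–0.20 nkat enzyme. A340 followed at 35 °C for up to 10 min against P5C-free blanks. Inhibitor final 5 µM–5 mM (pH 7.5–8.0), triplicate. IC50 by linear regression of % activity vs log concentration.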

Structure (SMILES) | IC50
O=P(O)(O)C(O)c1cccc(Cl)c1Cl (racemic) [(2,3-DICHLOROPHENYL)(HYDROXY)METHYLPHOSPHONIC ACID] | 4.9 mM
O=P(O)(O)C(O)c1ccc(Cl)cc1Cl (racemic) [(2,4-DICHLOROPHENYL)(HYDROXY)METHYLPHOSPHONIC ACID] | 5.8 mM
O=P(O)(O)C(O)c1c(Cl)cccc1Cl (racemic) [(2,6-DICHLOROPHENYL)(HYDROXY)METHYLPHOSPHONIC ACID] | 8.1 mM
O=P(O)(O)C(O)c1ccccc1Cl (racemic) [(2-CHLOROPHENYL)(HYDROXY)METHYLPHOSPHONIC ACID] | 7.1 mM
O=P(O)(O)C(O)c1ccc(Cl)c(Cl)c1 (racemic) [(3,4-DICHLOROPHENYL)(HYDROXY)METHYLPHOSPHONIC ACID] | 1.4 mM
O=P(O)(O)C(O)c1cccc(Cl)c1 (racemic) [(3-CHLOROPHENYL)(HYDROXY)METHYLPHOSPHONIC ACID] | 5.1 mM
O=P(O)(O)C(O)c1ccc(Cl)cc1 (racemic) [(4-CHLOROPHENYL)(HYDROXY)METHYLPHOSPHONIC ACID] | 45.5 mM
NC(c1cccc(Cl)c1Cl)P(=O)(O)O (racemic) [AMINO(2,3-DICHLOROPHENYL)METHYLPHOSPHONIC ACID] | 4.6 mM
COc1cccc(C(N)P(=O)(O)O)c1OC (racemic) [AMINO(2,3-DIMETHOXYPHENYL)METHYLPHOSPHONIC ACID] | 16 mM
NC(c1ccc(Cl)cc1Cl)P(=O)(O)O (racemic) [AMINO(2,4-DICHLOROPHENYL)METHYLPHOSPHONIC ACID] | 8.2 mM
NC(c1ccccc1Br)P(=O)(O)O (racemic) [AMINO(2-BROMOPHENYL)METHYLPHOSPHONIC ACID] | 63 mM
NC(c1ccccc1Cl)P(=O)(O)O (racemic) [AMINO(2-CHLOROPHENYL)METHYLPHOSPHONIC ACID] | 10.6 mM
NC(c1ccccc1F)P(=O)(O)O (racemic) [AMINO(2-FLUOROPHENYL)METHYLPHOSPHONIC ACID] | 6.6 mM
NC(c1cccc(Cl)c1)P(=O)(O)O (racemic) [AMINO(3-CHLOROPHENYL)METHYLPHOSPHONIC ACID] | 35.6 mM
O=P(O)(O)C(Nc1cccc(Cl)c1Cl)P(=O)(O)O [2,3-DICHLOROPHENYLAMINOMETHYLENEBISPHOSPHONIC ACID] | 0.102 mM
O=P(O)(O)C(Nc1ccc(Cl)cc1Cl)P(=O)(O)O [2,4-DICHLOROPHENYLAMINOMETHYLENEBISPHOSPHONIC ACID] | 0.5 mM
O=P(O)(O)C(Nc1cc(Cl)ccc1Cl)P(=O)(O)O [2,5-DICHLOROPHENYLAMINOMETHYLENEBISPHOSPHONIC ACID] | 0.73 mM
O=P(O)(O)C(Nc1c(Cl)cccc1Cl)P(=O)(O)O [2,6-DICHLOROPHENYLAMINOMETHYLENEBISPHOSPHONIC ACID] | 0.112 mM
O=P(O)(O)C(Nc1ccc(Cl)c(Cl)c1)P(=O)(O)O [3,4-DICHLOROPHENYLAMINOMETHYLENEBISPHOSPHONIC ACID] | 0.268 mM
O=P(O)(O)C(Nc1cc(Cl)cc(Cl)c1)P(=O)(O)O [(3,5-DICHLOROPHENYLAMINO)METHYLENEDIPHOSPHONIC ACID] | 0.077 mM
O=P(O)(O)C(Nc1ccc(Cl)cc1)P(=O)(O)O [(4-CHLOROPHENYLAMINO)METHYLENEDIPHOSPHONIC ACID] | 0.86 mM
